In brackets after ≈: the same amount, converted by molar mass. Activity calls are given as the source filed them. The calls are words filed in the database; no cut-off is given here. Non-standard residues stand in square brackets, D forms with d. Residues, ends and D or L forms follow the SMILES beside them. Cha = N[C@@H](CC1CCCCC1)C(=O)O; Dab = NCC[C@H](N)C(=O)O
What was measured:
Klebsiella pneumoniae = test: Antibacterial activity against carbapenem-resistant Klebsiella pneumoniae clinical isolate expressing beta-lactamase KPC after 18 to 20 hrs by broth microdilution method; type: functional
Method in brief: (§1)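 Broth microdilution in tryptic soy broth: 2-fold dilutions mixed 1:1 with ~1.5 × 10^5 CFU/mL bacterial suspension in TSB, final 0.5–32 μg/mL, 37 °C for 18–20 h. MIC = lowest concentration with no visible growth. At least three independent experiments, one replicate each.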

Pseudomonas aeruginosa [1] = test: Antibacterial activity against Pseudomonas aeruginosa ATCC 27853 after 18 to 20 hrs by broth microdilution method; type: functional
Method in brief: (§2)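 Broth microdilution in tryptic soy broth: 2-fold dilutions mixed 1:1 with ~1.5 × 10^5 CFU/mL inoculum, final 0.5–32 μg/mL; 37 °C, 18–20 h. MIC taken as lowest concentration giving no visible growth. At least three independent experiments, one replicate each.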

Pseudomonas aeruginosa [2] = test: Bactericidal activity against Pseudomonas aeruginosa ATCC 27853 at 8 ug/ml after 24 hrs by time-kill assay; type: functional
Method in brief: (§3)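 Time-kill at 8, 16 and 32 μg/mL; survivors counted on tryptic soy agar at 0, 2, 4, 6 and 24 h. Three independent experiments, one replicate each.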

Staphylococcus aureus [3] = test: Induction of cytoplasmic membrane depolarization in Staphylococcus aureus ATCC 29213 at >= 16 ug/ml by DiSC3(5) probe-based fluorescence assay; type: functional
Method in brief: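 S. aureus ATCC 29213 grown in TSB at 37 °C with shaking (200 rpm) for ~5 h after 1/100 dilution of an overnight culture. Cells washed twice in 5 mM HEPES (pH 7.2) with 5 mM glucose and resuspended in the same buffer. Loaded with 0.5 μM DiSC3(5) for 15 min at room temperature, then 100 mM KCl added. Compound given at 8–64 μg/mL final. Fluorescence read at ex 622/em 670 nm. Three independent experiments, ANOVA with Tukey HSD.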

Escherichia coli [4] = test: Antibacterial activity against carbapenem-resistant Escherichia coli clinical isolate expressing beta-lactamase KPC3, TEM1 after 18 to 20 hrs by broth microdilution method; type: functional; method in brief: as §1
Pseudomonas aeruginosa [5] = test: Induction of cytoplasmic membrane depolarization in Pseudomonas aeruginosa ATCC 27853 at >= 16 ug/ml by DiSC3(5) probe-based fluorescence assay; type: functional
Staphylococcus aureus [6] = test: Antibacterial activity against methicillin-resistant Staphylococcus aureus LAC; type: functional
Enterococcus faecium [7] = test: Bactericidal activity against Enterococcus faecium ATCC 19434; type: functional; conditions: read-out: MBC99.9
Method in brief: (§4)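 MBC from MIC plates at end point: 50 μL from each well with no visible growth plated on tryptic soy agar and counted. MBC taken as lowest concentration giving ≥99.9% fall in viable count relative to initial inoculum. Three independent experiments, one replicate each.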

Escherichia coli [8] = test: Antibacterial activity against Escherichia coli ATCC 25922 in presence of 100% serum after 6 hrs by broth microdilution method; type: functional; conditions: ATCC 25922, 6 h
Method in brief: (§5)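 Serum stability: compound added to 100% human serum at final 64 μg/mL, held at 37 °C, sampled at 0, 6, 12 and 24 h. […] Residual activity compared with untreated control.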

Pseudomonas aeruginosa [9] = test: Induction of cytoplasmic membrane damage in Pseudomonas aeruginosa ATCC 27853 assessed as intracellular potassium ion release at 32 to 64 ug/ml by PBFI probe-based fluorescence assay; type: functional, cell-based
Method in brief: (§6)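 Mid-log cells washed and suspended in 5 mM HEPES pH 7.2 + 5 mM glucose. PBFI K+ probe added at final 2 μM, then compound at final 8–64 μg/mL; fluorescence read at ex 346/em 505 nm. Three independent experiments; change in fluorescence analysed by ANOVA with Tukey HSD.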

Escherichia coli [10] = test: Antibacterial activity against polymyxin-resistant Escherichia coli UAMS-ECPR1 after 18 to 20 hrs by broth microdilution method; type: functional; method in brief: as §1
Acinetobacter baumannii [11] = test: Bactericidal activity against Acinetobacter baumannii ATCC 19606; type: functional; conditions: ATCC 19606 = CIP 70.34 = JCM 6841, read-out: MBC99.9; method in brief: as §4
Pseudomonas aeruginosa [12] = test: Bactericidal activity against Pseudomonas aeruginosa ATCC 27853 at 16 ug/ml after 2 hrs by time-kill assay relative to control; type: functional; method in brief: as §3
Escherichia coli [13] = test: Antibacterial activity against Escherichia coli ATCC 25922 in presence of 100% serum after 24 hrs by broth microdilution method; type: functional; conditions: ATCC 25922, 24 h; method in brief: as §5
Staphylococcus aureus [14] = test: Bactericidal activity against Staphylococcus aureus ATCC 29213; type: functional; conditions: read-out: MBC99.9; method in brief: as §4
Staphylococcus aureus [15] = test: Bactericidal activity against Staphylococcus aureus ATCC 29213 at 8 ug/ml after 24 hrs by time-kill assay; type: functional; method in brief: as §3
Pseudomonas aeruginosa [16] = test: Bactericidal activity against Pseudomonas aeruginosa ATCC 27853 at 16 to 32 ug/ml after 24 hrs by time-kill assay; type: functional; method in brief: as §3
Escherichia coli [17] = test: Antibacterial activity against Escherichia coli ATCC 25922 in presence of 100% serum after 12 hrs by broth microdilution method; type: functional; conditions: ATCC 25922, 12 h; method in brief: as §5
Acinetobacter baumannii [18] = test: Antibacterial activity against carbapenem-resistant Acinetobacter baumannii clinical isolate expressing beta-lactamase OXA-23, 24/40 after 18 to 20 hrs by broth microdilution method; type: functional; method in brief: as §1
Enterobacter cloacae [19] = test: Antibacterial activity against carbapenem-resistant Enterobacter cloacae clinical isolate expressing beta-lactamase NDM after 18 to 20 hrs by broth microdilution method; type: functional; method in brief: as §1
Escherichia coli [20] = test: Bactericidal activity against Escherichia coli ATCC 25922; type: functional; conditions: read-out: MBC99.9; method in brief: as §4
Escherichia coli [21] = test: Antibacterial activity against polymyxin-resistant Escherichia coli AR 0494 expressing mcr1 after 18 to 20 hrs by broth microdilution method; type: functional; method in brief: as §1
Escherichia coli [22] = test: Antibacterial activity against Escherichia coli ATCC 25922 after 18 to 20 hrs by broth microdilution method; type: functional; method in brief: as §2
Staphylococcus aureus [23] = test: Antibacterial activity against methicillin-resistant Staphylococcus aureus ATCC 43300 after 18 to 20 hrs by broth microdilution method; type: functional; method in brief: as §1
Enterococcus faecium [24] = test: Antibacterial activity against Enterococcus faecium ATCC 19434 after 18 to 20 hrs by broth microdilution method; type: functional; method in brief: as §2
Pseudomonas aeruginosa [25] = test: Bactericidal activity against Pseudomonas aeruginosa ATCC 27853; type: functional; conditions: read-out: MBC99.9; method in brief: as §4
Staphylococcus aureus [26] = test: Induction of cytoplasmic membrane damage in Staphylococcus aureus ATCC 29213 assessed as intracellular potassium ion release at 32 to 64 ug/ml by PBFI probe-based fluorescence assay; type: functional, cell-based; method in brief: as §6
Staphylococcus aureus [27] = test: Bactericidal activity against Staphylococcus aureus ATCC 29213 at 16 ug/ml after 4 hrs by time-kill assay relative to control; type: functional; method in brief: as §3
Staphylococcus aureus [28] = test: Antibacterial activity against Staphylococcus aureus ATCC 29213 after 18 to 20 hrs in presence of 95% serum by broth microdilution method; type: functional
Method in brief: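 Same microdilution with human serum as medium: compound 2-fold diluted in 100% serum, mixed 1:1 with 90% serum holding ~1.5 × 10^5 CFU/mL, giving 95% serum and final 0.5–64 μg/mL. MIC read as no visible growth after incubation as for the broth test.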

Enterobacter cloacae [29] = test: Antibacterial activity against carbapenem-resistant Enterobacter cloacae clinical isolate expressing beta-lactamase KPC-3, TEM1 after 18 to 20 hrs by broth microdilution method; type: functional; method in brief: as §1
Staphylococcus aureus [30] = test: Bactericidal activity against Staphylococcus aureus ATCC 29213 at 32 ug/ml after 4 hrs by time-kill assay relative to control; type: functional; method in brief: as §3
Pseudomonas aeruginosa [31] = test: Bactericidal activity against Pseudomonas aeruginosa ATCC 27853 at 8 ug/ml after 2 hrs by time-kill assay relative to control; type: functional; method in brief: as §3

In the case of CC(C)C[C@H](NC(=O)[C@@H](Cc1ccccc1)NC(=O)[C@H](CCN)NC(=O)[C@H](Cc1ccccc1)NC(=O)[C@H](CCN)NC(=O)[C@@H](N)CC1CCCCC1)C(=O)N[C@@H](CCN)C(=O)N[C@H](CC(C)C)C(=O)N[C@@H](Cc1ccccc1)C(=O)N[C@@H](CO)C(N)=O (H-[Cha][Dab]F[Dab][dF]L[Dab][dL]FS-NH2), the MIC (Klebsiella pneumoniae) is reported as 1 to 2 µg/mL (≈ 0.816 to 1.63 µM), the MIC (Pseudomonas aeruginosa [1]) is reported as 0.5 to 1 µg/mL (≈ 0.408 to 0.816 µM) and the Activity (Pseudomonas aeruginosa [2]) is reported as “inactive”. The Activity (Staphylococcus aureus [3]) was “Active”, the MIC (Escherichia coli [4]) was 0.5 to 1 µg/mL (≈ 0.408 to 0.816 µM) and the Activity (Pseudomonas aeruginosa [5]) was “Active”. For the same compound, the MIC (Staphylococcus aureus [6]) was 8 µg/mL (≈ 6.53 µM), the MBC (Enterococcus faecium [7]) was 16 µg/mL (≈ 13.1 µM) and the MIC (Escherichia coli [8]) was 4 to 8 µg/mL. The Activity (Pseudomonas aeruginosa [9]) was “Active”, the MIC (Escherichia coli [10]) was < 0.5 µg/mL and the MBC (Acinetobacter baumannii [11]) was 4 to 8 µg/mL (≈ 3.26 to 6.53 µM). The Activity (Pseudomonas aeruginosa [12]) was 3.7 deltalog10CFU/ml, the MIC (Escherichia coli [13]) was 8 µg/mL and the MBC (Staphylococcus aureus [14]) was 8 µg/mL (≈ 6.53 µM). The Activity (Staphylococcus aureus [15]) was “inactive”, the Activity (Pseudomonas aeruginosa [16]) was “Active” and the MIC (Escherichia coli [17]) was 4 to 8 µg/mL. It also gave an MIC (Acinetobacter baumannii [18]) of 0.5 µg/mL (≈ 0.408 µM), an MIC (Enterobacter cloacae [19]) of 0.5 µg/mL (≈ 0.408 µM) and an MBC (Escherichia coli [20]) of 8 to 16 µg/mL (≈ 6.53 to 13.1 µM). For the same compound, the MIC (Escherichia coli [21]) was 0.5 µg/mL (≈ 0.408 µM), the MIC (Escherichia coli [22]) was 0.5 to 1 µg/mL (≈ 0.408 to 0.816 µM) and the MIC (Staphylococcus aureus [23]) was 4 µg/mL (≈ 3.26 µM). For the same compound, the MIC (Enterococcus faecium [24]) was 8 µg/mL (≈ 6.53 µM), the MBC (Pseudomonas aeruginosa [25]) was 2 to 4 µg/mL (≈ 1.63 to 3.26 µM) and the Activity (Staphylococcus aureus [26]) was “Active”. For the same compound, the Activity (Staphylococcus aureus [27]) was 3.1 deltalog10CFU/ml, the MIC (Staphylococcus aureus [28]) was 32 µg/mL and the MIC (Enterobacter cloacae [29]) was 0.5 µg/mL (≈ 0.408 µM). The Activity (Staphylococcus aureus [30]) was 5.4 deltalog10CFU/ml and the Activity (Pseudomonas aeruginosa [31]) was 2.2 deltalog10CFU/ml.

Source: ChEMBL document CHEMBL4052819 (2017)
